Source: ChEMBL document CHEMBL4406859, “Antitumor and antiviral activities of 4-substituted 1,2,3-triazolyl-2,3-dibenzyl-L-ascorbic acid derivatives” (Eur J Med Chem, 2019)

Legend:
CFPAC-1 = experiment: Antiproliferative activity against human CFPAC-1 cells assessed as reduction in cell viability incubated for 72 hrs by MTT assay; format: functional, cell-based; conditions: Homo sapiens, CFPAC-1, 72 h; read-out: IC50
How it was run: (§1)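 Cells (ATCC) grown in DMEM with 10 FBS, penicillin/streptomycin, 2 mM glutamine, 37 °C, 5 CO2. 5000 cells/well seeded; after 24 h, freshly prepared dilutions at five concentrations (0.01–100 μM) added for 72 h. MTT read-out; absorbance converted to percentage growth by NIH formulas. Two experiments in quadruplicate; IC50 by linear regression.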

MCF7 = experiment: Antiproliferative activity against human MCF7 cells assessed as reduction in cell viability incubated for 72 hrs by MTT assay; format: functional, cell-based; conditions: MCF7, 72 h; how it was run: as §1
HCT-116 = experiment: Antiproliferative activity against human HCT116cells assessed as reduction in cell viability incubated for 72 hrs by MTT assay; format: functional, cell-based; conditions: HCT-116, 72 h; how it was run: as §1
A549 = experiment: Antiproliferative activity against human A549 cells assessed as reduction in cell viability incubated for 72 hrs by MTT assay; format: functional, cell-based; conditions: A549, 72 h; how it was run: as §1
HFF = experiment: Cytotoxicity against human HFF cells assessed as reduction in cell viability incubated for 72 hrs by MTT assay; format: cell-based; how it was run: as §1
SW-620 = experiment: Antiproliferative activity against human SW620 cells assessed as reduction in cell viability incubated for 72 hrs by MTT assay; format: functional, cell-based; conditions: SW-620, 72 h; how it was run: as §1
HepG2 = experiment: Antiproliferative activity against human HepG2 cells assessed as reduction in cell viability incubated for 72 hrs by MTT assay; format: functional, cell-based; conditions: HepG2, 72 h; how it was run: as §1
HeLa = experiment: Antiproliferative activity against human HeLa cells assessed as reduction in cell viability incubated for 72 hrs by MTT assay; format: functional, cell-based; how it was run: as §1
[1] = Cytotoxicity against human HELF cells assessed as minimum cytotoxic concentration by observing alteration in cell morphology incubated for 3 days by microscopic analysis; format: cell-based; conditions: HELF cells
How it was run: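 Read-out is the minimum cytotoxic concentration (MCC): the lowest compound concentration giving a microscopically detectable change in cell morphology. Measured on confluent human embryonic lung (HEL) fibroblast cultures exposed to a range of compound concentrations.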

Human adenovirus 2 = experiment: Antiviral activity against Human adenovirus 2 infected in human HELF cells assessed as reduction in virus-induced cytopathogenicity incubated for 7 days by microscopic analysis; format: functional, organism-based; conditions: Human mastadenovirus C, 168 h
Human alphaherpesvirus 1 [2] = experiment: Antiviral activity against Herpes simplex virus 1 KOS infected in human HELF cells assessed as reduction in virus-induced cytopathogenicity incubated for 7 days by microscopic analysis; format: functional, organism-based; conditions: Human alphaherpesvirus 1, strain KOS, 168 h
Human coronavirus 229E = experiment: Antiviral activity against Human coronavirus 229E infected in human HELF cells assessed as reduction in virus-induced cytopathogenicity incubated for 7 days by microscopic analysis; format: functional, organism-based; conditions: 168 h
Human alphaherpesvirus 1 [3] = experiment: Antiviral activity against Herpes simplex virus 1 TK-KOS-ACV infected in human HELF cells assessed as reduction in virus-induced cytopathogenicity incubated for 7 days by microscopic analysis; format: functional, organism-based; conditions: Human alphaherpesvirus 1, TK-KOS-ACV, 168 h
Human alphaherpesvirus 2 = experiment: Antiviral activity against Herpes simplex virus 2 G infected in human HELF cells assessed as reduction in virus-induced cytopathogenicity incubated for 7 days by microscopic analysis; format: functional, organism-based; conditions: Human alphaherpesvirus 2, G, 168 h

| Compound | IC50 (CFPAC-1) [µM] | IC50 (MCF7) [µM] | IC50 (HCT-116) [µM] | IC50 (A549) [µM] | IC50 (HFF) [µM] | IC50 (SW-620) [µM] | IC50 (HepG2) [µM] | IC50 (HeLa) [µM] | MCC at 72 h [1] [µM] | EC50 (Human adenovirus 2) [µM] | EC50 (Human alphaherpesvirus 1 [2]) [µM] | EC50 (Human coronavirus 229E) [µM] | EC50 (Human alphaherpesvirus 1 [3]) [µM] | EC50 (Human alphaherpesvirus 2) [µM] |
| --- | --- | --- | --- | --- | --- | --- | --- | --- | --- | --- | --- | --- | --- | --- |
| O=C1O[C@H]([C@@H](O)Cn2cc(-c3cccc(O)c3)nn2)C(OCc2ccccc2)=C1OCc1ccccc1 | 54.1 | 51.8 | 42.9 | 59.9 | 39 | > 100 | 62.7 |  |  |  |  |  |  |  |
| Cc1ccc(-c2cn(C[C@H](O)[C@H]3OC(=O)C(OCc4ccccc4)=C3OCc3ccccc3)nn2)cc1 | > 100 | > 100 | > 100 | 8.69 | > 100 | > 100 | 8.77 | 25.5 |  |  |  |  |  |  |
| CCCCCCCCCCc1cn(C/C=C2\OC(=O)C(OCc3ccccc3)=C2OCc2ccccc2)nn1 | > 100 | 72 | 98.8 | > 100 | > 100 | 91.7 | > 100 | > 100 |  |  |  |  |  |  |
| Nc1ccn([C@H]2CC[C@@H](CO)O2)c(=O)n1 [ZALCITABINE] |  |  |  |  |  |  |  |  | > 250 | 10 |  |  |  |  |
| COc1ccccc1-c1cn(C[C@H](O)[C@H]2OC(=O)C(OCc3ccccc3)=C2OCc2ccccc2)nn1 | > 100 | > 100 | > 100 | > 100 | 0.05 | > 100 | > 100 | > 100 |  |  |  |  |  |  |
| CC(C)(C)OC(=O)N1CCN(C(=S)SCc2cn(C[C@H](O)[C@H]3OC(=O)C(OCc4ccccc4)=C3OCc3ccccc3)nn2)CC1 | > 100 | > 100 | > 100 | > 100 | 0.06 | > 100 | > 100 | > 100 |  |  |  |  |  |  |
| CCCCCc1ccc(-c2cn(C[C@H](O)[C@H]3OC(=O)C(OCc4ccccc4)=C3OCc3ccccc3)nn2)cc1 | 9.89 | 9.01 | 13.8 | 6.22 | > 100 | 12.2 | 7.46 | 8.39 |  |  |  |  |  |  |
| O=C1O/C(=C\Cn2cc(-c3cc(C(F)(F)F)cc(C(F)(F)F)c3)nn2)C(OCc2ccccc2)=C1OCc1ccccc1 | > 100 | > 100 | > 100 | > 100 | > 100 | > 100 | > 100 | > 100 |  |  |  |  |  |  |
| O=C1O[C@H]([C@@H](O)Cn2cc(-c3ccc(Br)cc3)nn2)C(OCc2ccccc2)=C1OCc1ccccc1 | 5.83 | 5.62 | 9.42 | 0.75 | 5.1 | 3.76 |  | 3.91 |  |  |  |  |  |  |
| O=C1O[C@H]([C@@H](O)Cn2cc(-c3cc(C(F)(F)F)cc(C(F)(F)F)c3)nn2)C(OCc2ccccc2)=C1OCc1ccccc1 | 66.5 | 45.9 | 57.2 | 28.9 | 80.7 | 49.2 | 33.8 | 35.5 |  |  |  |  |  |  |
| O=C1O[C@H]([C@@H](O)Cn2cc(CCO)nn2)C(OCc2ccccc2)=C1OCc1ccccc1 | > 100 | 63.4 | 72.7 | > 100 | 58.5 | > 100 | 68.1 | 68.8 |  |  |  |  |  |  |
| O=C1O[C@H]([C@@H](O)Cn2cc(CNS(=O)(=O)c3ccc(Cl)cc3)nn2)C(OCc2ccccc2)=C1OCc1ccccc1 | 38.9 | 4.17 | 8.38 | 2.87 | 0.02 | 18 | 7.51 | 13.6 |  |  |  |  |  |  |
| Cc1cn([C@H]2C[C@H](F)[C@@H](CO)O2)c(=O)[nH]c1=O [ALOVUDINE] |  |  |  |  |  |  |  |  | > 250 | 22 |  |  |  |  |
| O=C1O/C(=C\Cn2cc(CCCCl)nn2)C(OCc2ccccc2)=C1OCc1ccccc1 | > 100 | 23.6 | 66.8 |  | 94.1 | 21.6 | 81.1 | 66.8 |  |  |  |  |  |  |
| O=C1O[C@H]([C@@H](O)CO)C(O)=C1O [ASCORBIC ACID] | > 100 | > 100 | > 100 | > 100 | > 100 | > 100 | > 100 | > 100 |  |  |  |  |  |  |
| O=C1O[C@H]([C@@H](O)Cn2cc(-c3cc(F)cc(F)c3)nn2)C(OCc2ccccc2)=C1OCc1ccccc1 | 62.4 | 27.7 | 48.2 | 41.2 | > 100 | > 100 | 11.6 | 40.8 |  |  |  |  |  |  |
| O=C1O/C(=C\Cn2cc(C3CC3)nn2)C(OCc2ccccc2)=C1OCc1ccccc1 | 97.1 | 9.27 | 32.4 | > 100 | 17 | 29.5 | 53.1 | 76.8 |  |  |  |  |  |  |
| O=C1O[C@H]([C@@H](O)Cn2cc(CNS(=O)(=O)c3ccc(F)cc3)nn2)C(OCc2ccccc2)=C1OCc1ccccc1 | 34.7 | 26.8 | 22.9 | 22.5 | 0.03 | 41.1 | 18.3 | 25 |  |  |  |  |  |  |
| CCCCc1cn(C/C=C2\OC(=O)C(OCc3ccccc3)=C2OCc2ccccc2)nn1 | 72.5 | 57.2 | 61.2 | > 100 | 49.5 |  | 77.1 | 67.7 | 100 | 20 | > 100 | 8.45 | > 100 | 9.45 |
| COc1ccc(-c2cn(C[C@H](O)[C@H]3OC(=O)C(OCc4ccccc4)=C3OCc3ccccc3)nn2)cc1 | 26 | 99.7 | > 100 | 28.3 | < 0.01 | 58.2 | 46.4 | 16.4 |  |  |  |  |  |  |
| Cc1ccc(S(=O)(=O)NCc2cn(C[C@H](O)[C@H]3OC(=O)C(OCc4ccccc4)=C3OCc3ccccc3)nn2)cc1 | 68 | 6.4 | 13.1 | 16.8 | 0.05 | 45.8 | 24.9 | 14.4 |  |  |  |  |  |  |
| CCCCCc1ccc(-c2cn(C/C=C3\OC(=O)C(OCc4ccccc4)=C3OCc3ccccc3)nn2)cc1 | > 100 | > 100 | > 100 | > 100 | > 100 | > 100 | > 100 | > 100 |  |  |  |  |  |  |
| O=C1O[C@H]([C@@H](O)Cn2cc(CCCCl)nn2)C(OCc2ccccc2)=C1OCc1ccccc1 | 58.8 | 24.5 | 36.1 | 29 | 27.1 | 68.5 | 35 | 36.7 |  |  |  |  |  |  |
